Measured values from different studies.
Compare with care: the assays were run in different laboratories.
Target: Bone morphogenetic protein receptor type-1B (BMPR1B, Homo sapiens, UniProt O00238)

O=C(NCCCN1CCOCC1)c1ccc(Nc2ncc(Cl)c(-c3ccc(Cl)s3)n2)cc1 — remaining binding (binding, competition with immobilised ligand; 1 µM): 56%
COc1ccnn2ncc(-c3ccnc(N(C)C)n3)c12 — remaining binding (binding; 1 µM): 51%
O=C(c1ccc(Nc2ncc(Cl)c(-c3cc4ccccc4s3)n2)cc1)N1CCC(N2CCCC2)CC1 — remaining binding (binding, competition with immobilised ligand; 1 µM): 62%
O=c1nc(-c2ccccn2)sc2ccccc12 — remaining binding (cell-free assay, competition with immobilised ligand; 1 µM): 75%
FC(F)(F)Oc1cccc(-c2cnc3ccc(-c4ccncc4)nn23)c1 — remaining binding (cell-free assay, competition with immobilised ligand; 5 µM): 22%
CN(C)c1nccc(-c2cnc3ncccn23)n1 — remaining binding (binding; 1 µM): 82%
COc1cnc(Nc2cccc(S(N)(=O)=O)c2)nc1N1CCN(c2ccccc2)CC1 — remaining binding (binding, competition with immobilised ligand; 1 µM): 87%
N[C@@H]1CCN(c2nccc(-c3cnn4ncccc34)n2)C1 — remaining binding (binding; 1 µM): 94%
CC1=C(C#N)C(c2ccc3c(c2)c(NC(=O)c2ccccc2C)nn3C)C(C#N)=C(C)N1 — remaining binding (cell-free assay, competition with immobilised ligand; 1 µM): 91%
O=C(c1ccc(Nc2ncc(Cl)c(-c3ccc(Cl)s3)n2)cc1)N1CCC(N2CCCC2)CC1 — remaining binding (binding, competition with immobilised ligand; 1 µM): 18%
COc1ccc2c(c1)O[C@H](c1ccc(OC)c(OC)c1)C[C@@H]2NC(=O)C1(c2ccc3c(c2)OC(F)(F)O3)CC1 — remaining binding (cell-free assay, competition with immobilised ligand; 1 µM): 100%
Cc1cnn2ncc(-c3ccnc(N(C)C)n3)c2c1 — remaining binding (binding; 1 µM): 67%
O=C1CCc2cc(Nc3cc(OC4CCOCC4)c([N+](=O)[O-])cc3Cl)ccc2N1 — remaining binding (cell-free assay, competition with immobilised ligand; 1 µM): 87%
O=C(NCC1CCOCC1)c1n[nH]cc1NC(=O)c1c(F)cccc1F — remaining binding (binding, competition with immobilised ligand; 1 µM): 90%
C[C@H]1CCN(c2nccc(-c3cnn4ncccc34)n2)C1 — remaining binding (binding; 1 µM): 60%
c1cncc(-c2cccc(Nc3nccc(NC4CCCCC4)n3)c2)c1 — remaining binding (binding, competition with immobilised ligand; 10 µM): 47%
Cc1cc(C)c(-n2ccn3nc(-c4cccnc4)cc23)cc1NC(=O)c1cc(C#N)cc(S(F)(F)(F)(F)F)c1 — remaining binding (cell-free assay, competition with immobilised ligand; 0.1 µM): 72.3%
CCN1CCN(Cc2ccc(C(=O)Nc3ccc(C)c(Oc4ccc5c(c4)CC(=O)N5)c3)cc2C(F)(F)F)CC1 — remaining binding (binding, competition with immobilised ligand; 1 µM): 100%
CSc1cccnc1N1CCN(Cc2nc3ccccc3[nH]2)CC1 — remaining binding (cell-free assay, competition with immobilised ligand; 1 µM): 80%
c1cnn2ncc(-c3ccnc(N4CCC45COC5)n3)c2c1 — remaining binding (binding; 1 µM): 52%
O=C(NCc1ncc(C(F)(F)F)cc1Cl)c1ccc2c(c1)C1(CCS(=O)(=O)CC1)[C@H](C1CC1)N2S(=O)(=O)c1ccc(F)cc1 — remaining binding (cell-free assay, competition with immobilised ligand; 1 µM): 93%
CN(CCCC(F)(F)F)c1nccc(-c2cnn3ncccc23)n1 — remaining binding (binding; 1 µM): 93%
